According to ChEMBL document CHEMBL4145669 (J Med Chem, 2018):
Square brackets hold non-standard residues; d marks the D form. Peptide text beside a SMILES is read from it. hPhe = N[C@@H](CCc1ccccc1)C(=O)O; Nle = CCCC[C@H](N)C(=O)O; Dap = NC[C@H](N)C(=O)O

Columns and labels:
Melanocortin receptor 4 = Melanocortin receptor 4 (Mus musculus, UniProt P56450); assay: Antagonist activity at mouse MC4R expressed in HEK293 cells assessed as reduction in NDP-MSH-induced response incubated for 2 hrs by AlphaScreen cAMP assay based Schild analysis; type: functional, cell-based; details: read-out: pA2 (converted)
Melanocortin receptor 5 = Melanocortin receptor 5 (Mus musculus, UniProt P41149); assay: Inverse agonist activity at mouse MC5R expressed in HEK293 cells incubated for 2 hrs by AlphaScreen cAMP assay; type: functional, cell-based
Summary of the method: (§1)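 In the mouse MC5R HEK293 stable line, cells in IBMX-containing stimulation buffer with anti-cAMP acceptor beads were exposed to compound at up to 100 μM for 2 h at room temperature in the dark. Donor beads/biotinylated cAMP were then added for 2 h before AlphaScreen reading. Signal was normalized to basal response to give a percent difference from basal. Duplicate wells, ≥3 independent experiments.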

[1] = target: Melanocortin receptor 4 (Mus musculus) (UniProt P56450); assay: Potency index, ratio of pA2 for test compound to pA2 for AGRP for antagonist activity at mouse MC4R expressed in HEK293 cells assessed as reduction in NDP-MSH-induced response incubated for 2 hrs by AlphaScreen cAMP assay based Schild analysis; type: functional, cell-based
[2] = target: Melanocyte-stimulating hormone receptor (Mus musculus, UniProt Q01727); assay: Agonist activity at mouse MC1R expressed in HEK293 cells incubated for 2 hrs by AlphaScreen cAMP assay; type: functional, cell-based
Summary of the method: (§2)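 HEK293 cells stably expressing mouse MC1R, about 90% confluent, were detached with Versene and suspended at 10,000 cells/μL in stimulation buffer (HBSS, 0.5 mM IBMX, 5 mM HEPES, 0.1% BSA, pH 7.4) with anti-cAMP acceptor beads. Compound was added for 2 h at room temperature in the dark, then donor beads/biotinylated cAMP in lysis buffer for 2 h, followed by AlphaScreen read. Doses went up to 100 μM in duplicate wells, ≥3 experiments. EC50 came from nonlinear regression, with efficacy as a percent of NDP-MSH.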

Melanocortin receptor 3 = Melanocortin receptor 3 (Mus musculus, UniProt P33033); assay: Antagonist activity at mouse MC3R expressed in HEK293 cells assessed as reduction in NDP-MSH-induced response incubated for 2 hrs by AlphaScreen cAMP assay based Schild analysis; type: functional, cell-based; details: read-out: pA2 (converted)
[3] = target: Melanocortin receptor 5 (Mus musculus) (UniProt P41149); assay: Inverse agonist activity at mouse MC5R expressed in HEK293 cells at 100 uM incubated for 2 hrs by AlphaScreen cAMP assay; type: functional, cell-based; summary of the method: as §1
[4] = target: Melanocortin receptor 3 (Mus musculus) (UniProt P33033); assay: Agonist activity at mouse MC3R expressed in HEK293 cells at 100 uM incubated for 2 hrs by AlphaScreen cAMP assay relative to untreated control; type: functional, cell-based
[5] = target: Melanocortin receptor 4 (Mus musculus) (UniProt P56450); assay: Agonist activity at mouse MC4R expressed in HEK293 cells at 100 uM incubated for 2 hrs by AlphaScreen cAMP assay relative to untreated control; type: functional, cell-based
Mus musculus = species: Mus musculus; assay: Selectivity index, ratio of pA2 for antagonist activity at mouse MC3R expressed in HEK293 cells to pA2 for antagonist activity at mouse MC4R expressed in HEK293 cells; type: cell-based
[6] = target: Melanocyte-stimulating hormone receptor (Mus musculus) (UniProt Q01727); assay: Agonist activity at mouse MC1R expressed in HEK293 cells at 100 uM incubated for 2 hrs by AlphaScreen cAMP assay relative to NDP-MSH; type: functional, cell-based; summary of the method: as §2
Chain of Melanocyte-stimulating hormone receptor (Mus musculus) (Q01727 whole entry, looked up): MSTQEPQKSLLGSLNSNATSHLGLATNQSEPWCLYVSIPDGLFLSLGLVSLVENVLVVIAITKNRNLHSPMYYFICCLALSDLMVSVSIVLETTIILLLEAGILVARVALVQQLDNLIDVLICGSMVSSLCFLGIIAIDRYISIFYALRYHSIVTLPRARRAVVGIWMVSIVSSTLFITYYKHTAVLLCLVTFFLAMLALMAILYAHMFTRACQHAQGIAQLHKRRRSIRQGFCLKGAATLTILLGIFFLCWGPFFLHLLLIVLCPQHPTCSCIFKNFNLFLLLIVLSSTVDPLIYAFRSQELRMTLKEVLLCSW

Chain of Melanocortin receptor 4 (Mus musculus) (P56450 whole entry): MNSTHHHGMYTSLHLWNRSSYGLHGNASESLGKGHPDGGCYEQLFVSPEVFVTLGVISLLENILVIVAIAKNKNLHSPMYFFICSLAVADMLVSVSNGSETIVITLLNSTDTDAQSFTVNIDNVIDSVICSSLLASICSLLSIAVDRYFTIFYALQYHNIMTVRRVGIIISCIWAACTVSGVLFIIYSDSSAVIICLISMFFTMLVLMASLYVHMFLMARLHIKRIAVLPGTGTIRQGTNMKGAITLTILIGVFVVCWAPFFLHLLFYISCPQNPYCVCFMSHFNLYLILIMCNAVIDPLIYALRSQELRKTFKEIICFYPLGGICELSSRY
Chain of Melanocortin receptor 5 (Mus musculus) (P41149 whole entry): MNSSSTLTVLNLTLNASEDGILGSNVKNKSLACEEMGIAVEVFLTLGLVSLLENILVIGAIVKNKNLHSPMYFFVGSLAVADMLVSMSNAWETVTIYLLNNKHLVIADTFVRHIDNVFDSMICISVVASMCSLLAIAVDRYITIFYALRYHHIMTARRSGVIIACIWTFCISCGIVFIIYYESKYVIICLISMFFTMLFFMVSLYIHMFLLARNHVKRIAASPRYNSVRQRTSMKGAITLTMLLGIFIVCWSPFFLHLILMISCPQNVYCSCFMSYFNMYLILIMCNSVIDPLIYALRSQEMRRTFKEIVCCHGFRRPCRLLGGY
Chain of Melanocortin receptor 5 (P41149 whole entry): as above
Chain of Melanocortin receptor 3 (Mus musculus) (P33033 whole entry): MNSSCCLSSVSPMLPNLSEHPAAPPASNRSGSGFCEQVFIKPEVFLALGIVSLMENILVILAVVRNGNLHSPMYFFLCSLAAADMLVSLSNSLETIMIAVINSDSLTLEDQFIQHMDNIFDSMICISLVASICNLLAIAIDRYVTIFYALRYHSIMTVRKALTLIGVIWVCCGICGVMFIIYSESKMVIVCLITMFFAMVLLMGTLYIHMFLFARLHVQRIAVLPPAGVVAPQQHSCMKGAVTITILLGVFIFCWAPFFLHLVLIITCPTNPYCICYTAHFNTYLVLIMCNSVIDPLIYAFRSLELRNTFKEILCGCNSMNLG
Chain of Melanocortin receptor 3 (P33033 whole entry): as above
Chain of Melanocortin receptor 4 (P56450 whole entry): as the sequence (P56450 whole entry) above
Chain of Melanocyte-stimulating hormone receptor (Q01727 whole entry): as the sequence (Q01727 whole entry, looked up) above

With `CCCC[C@@H]1NC(=O)[C@H](CO)NC(=O)[C@H](CN)NC(=O)[C@H](CCc2ccccc2)NC(=O)[C@H](Cc2ccccc2)NC(=O)[C@H](CCCNC(=N)N)NC(=O)[C@@H]2CCCN2C(=O)[C@H]2CCCN2C1=O` (cyclo(RF[hPhe][Dap]S[Nle][dP]P)) the Kb (Melanocortin receptor 4) was 0.000316 µM, the EC50 (Melanocortin receptor 5) was > 100 µM and the Ratio [1] was 3 to 6. The EC50 [2] was > 100 µM, the Kb (Melanocortin receptor 3) was 0.2 µM and the Activity [3] was < 20%. For the same compound, the Activity [4] was < 20%, the Activity [5] was < 20% and the Ratio (Mus musculus) was 630. For the same compound, the Activity [6] was < 20%.
